Results taken from the EternaBench riboswitch data.

System: MS2 coat protein
Test: apparent Kd, MS2 coat protein; higher = weaker binding; RNA-MaP array; FMN 200 µM where present
Summary of the method: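 Binding was read on Illumina sequencing-chip clusters where stalled E. coli RNA polymerase had transcribed each design. A titration of SNAP-549-labelled MS2 coat protein began at 0.7 or 1.5 nM and doubled to 3 µM, once without ligand and once with constant ligand, in 100 mM Tris-HCl pH 7.5, 80 mM KCl, 4 mM MgCl2, BSA, DTT, yeast tRNA and Tween-20. The apparent Kd is the median of filtered per-cluster binding-curve fits, based on green signal normalised to red-channel RNA signal and control-cluster median Fmax.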

[1] = designed as: OFF switch for flavin mononucleotide, no ligand
[2] = ligand present: flavin mononucleotide, designed as: OFF switch for flavin mononucleotide
[3] = designed as: ON switch for flavin mononucleotide, no ligand
[4] = ligand present: flavin mononucleotide, designed as: ON switch for flavin mononucleotide

CACAAGAAAGUCGAACUAUGUAGGAGAAGGAGUAUAACAUGACAUGAGGAUCACCCAUGUGCCAAUUAGGAUAUUUUAUAUGGG
apparent Kd [1]: 184 nM | apparent Kd [2]: 97.7 nM

CCGAAACCUCAGAAGGACCACAUGAGGAUCACCCAUGUCAAGCAAAACGGUAGGAUAUGAGGGAAAAGUCGAUAUACCCGACAG
apparent Kd [3]: 7.84 nM | apparent Kd [4]: 3.93 nM

GAGCUAUGAGGAUAUGCAUAUAUACGGAUUCGUGUGGUACUACAUGAGGAUCACCCAUGUAGAAGGCGUGGCUG
apparent Kd [1]: 19 nM | apparent Kd [2]: 20.8 nM

UAUAUAAUUAAGAGCUGGCUCAAAACAUGAGGAUCACCCAUGUAGGAUAUCAGCACGAUAAGUGCUGAGAAGGACAUCCAGCUC
apparent Kd [1]: 16.9 nM | apparent Kd [2]: 24.5 nM

CUCCGGCGUGUAGGAUAUGGAUCCGAUUAGGAUCCAGAAGGACAUGAGGAUCACCCAUGUACAUGUAAACAGUCAUCACCGGAU
apparent Kd [1]: 8.57 nM | apparent Kd [2]: 37.2 nM

CAUUGGUAAGGAUAUGAAUCGAUCUCAGAAAUGAGAUCGAUUCAGAAGGUACAUGAGGAUCACCCAUGUUGAUG
apparent Kd [1]: 27.8 nM | apparent Kd [2]: 72.9 nM

CAGUCUACAGGAUAUACAUGAGGAUCACCCAUGUAAAUUCACUUUCAGUAGUCUACAUGUAGAAGGGUAGACUG
apparent Kd [1]: 21.3 nM | apparent Kd [2]: 40.3 nM

GAACACGGAGGAUAUACAUGAGGAUCACCCAUGUUGAUCCUCAUUAAAAUUGAUAACUGUAGAAGGCCGUGAUA
apparent Kd [1]: 44.8 nM | apparent Kd [2]: 22.2 nM

GGCUGCGUUGUGAAGGAUAUCCGCGUCUGGACAUGAGGAUCACCCAUGUAUGCUUGGAUCGUGCCGGAGAAGGUCACGAAUGAUU
apparent Kd [3]: 34.5 nM | apparent Kd [4]: 15.9 nM

ACCGUUGAAGCAGGAUAUUAUAGCGCCAGCGUAUAAGAAGGGCUUCAACAUGAGGAUCACCCAUGUUGGAGUACCUCAAAAGUG
apparent Kd [1]: 5.53 nM | apparent Kd [2]: 23.7 nM

GCCACAGCAGGAUAUUCAAUAAUUCACAUGAGGAUCACCCAUGUCGAGCGAAAGCUCGAGGGAGAAGGGCUGUGGC
apparent Kd [1]: 39.5 nM | apparent Kd [2]: 13.7 nM

GACUUGUCAGGAUAUCUUACAUUUGCAUCGUAGUUACCAUUGGAGAAGGGACAUGAGGAUCACCCAUGUUUGGC
apparent Kd [1]: 25.6 nM | apparent Kd [2]: 23.9 nM

UUUUAGCAGUCAGGAUAUGCAACGCACAACGACGCAGAAGGGACAUGAGGAUCACCCAUGUUAUGGUUCUGGUACUAUGACGUU
apparent Kd [1]: 18.1 nM | apparent Kd [2]: 24.6 nM

CUGGAUCACGCAGGAUAUUACAUGAGGAUCACCCAUGUCAGGACUGCAAUAUCGUCUCCUCGGUGUGAGAAGGGCGGAAUCAUU
apparent Kd [1]: 15 nM | apparent Kd [2]: 27 nM

AGUACCAUGUAGAAGGGAUAUCUGAUUCAGAUAUCAGGAUAUACAUGAGGAUCACCCAUGUAAAUGUACUCCAGGAAACUGGAA
apparent Kd [1]: 18 nM | apparent Kd [2]: 48 nM

GGAUGACAAAGUCAUCCAAUUCGAACAUGAGGAUCACCCAUGUAGGAUAUCGUACUCAAAGAGUACGAGAAGGACAUGUGCUUU
apparent Kd [1]: 40.3 nM | apparent Kd [2]: 154 nM

UAAUUGUGAGGAUAUUCGUAGUUCUCGGAGACGAGAAUUACGGAGAAGGCACAUGAGGAUCACCCAUGUUCCUU
apparent Kd [1]: 18.3 nM | apparent Kd [2]: 96.1 nM

AGCAUGCAGUAGGAUAUCGAUCCACAAUAUGAACGAGAAGGACUGACAUGAGGAUCACCCAUGUGCGUCCUAGG
apparent Kd [1]: 16.7 nM | apparent Kd [2]: 16.6 nM

CCGGAAAUAGAGGAUAUAGGAGUCGAUAGACUCCUAGAAGGCUAUACAUGAGGAUCACCCAUGUGUCCUACCGG
apparent Kd [1]: 17.4 nM | apparent Kd [2]: 39.6 nM

GCAUGACAUGUAGGAUAUCGAGCGCCGAGCGCUCGAGAAGGACAUGAGGAUCACCCAUGUAUUCCGAAUGAAUCAAGUCAUGCA
apparent Kd [1]: 14.3 nM | apparent Kd [2]: 16.2 nM
